Measurements: ChEMBL document CHEMBL3244048, “Synthesis and biological activity of potential antimetabolites of L-fucose” (1979)
Active and inactive are the calls of the source. The calls are words filed in the database; no cut-off is given here.

Experiments:
P388 [1] = test: Cytotoxicity against mouse P388 cells assessed as growth inhibition at 1x10'-3 M after 72 hrs by Coulter counting analysis relative to control; format: functional; details: P388, 72 h, read-out: GI
Outline: (§1)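 P388 leukemia cells seeded at 1.1 × 10^4 cells/mL in Fischer's medium with 10% horse serum. Compound dissolved in 0.9% NaCl, with or without 3% Me2SO, at ten times final concentration, filter-sterilized, and added at one-tenth volume. Incubation at 37 °C under 5% CO2; cell numbers counted in triplicate by electronic particle counter after 72 h.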

P388 [2] = test: Cytotoxicity against mouse P388 cells assessed as growth inhibition at 5x10'-4 M after 72 hrs by Coulter counting analysis relative to control; format: functional; details: P388, 72 h, read-out: GI; outline: as §1
P388 [3] = test: Cytotoxicity against mouse P388 cells assessed as growth inhibition at 1x10'-4 M after 72 hrs by Coulter counting analysis relative to control; format: functional; details: P388, 72 h, read-out: GI; outline: as §1
P388 [4] = test: Displacement of L-[3H]-fucose from glycoprotein in mouse P388 cells at 10^-4 to 10^-3 M incubated for 2 hrs prior to radioligand addition measured after 30 mins by scintillation spectrometric analysis; format: cell-based
Outline: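 P388 cells grown to midlog phase (4 × 10^5 cells/mL) in Fischer's medium plus 10% horse serum, then resuspended in fresh medium at 5 × 10^6 cells/mL. Preincubated 2 h at 37 °C with shaking with compound at 10^-4 or 10^-3 M. L-[3H]fucose and [14C]glucosamine (nonspecific control) then added for 30 min. Stopped with cold 10% TCA; pellets washed, lipid-extracted, hydrolyzed in 0.5 N NaOH at 85 °C; scintillation counting.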

P388 [5] = test: Cytotoxicity against mouse P388 cells assessed as growth inhibition at 1x10'-5 M after 72 hrs by Coulter counting analysis relative to control; format: functional; details: P388, 72 h, read-out: GI; outline: as §1
P388 [6] = test: Cytotoxicity against mouse P388 cells assessed as growth inhibition at 2.5x10'-4 M after 72 hrs by Coulter counting analysis relative to control; format: functional; details: P388, 72 h, read-out: GI; outline: as §1

Row | Compound | inhibition of growth at 1000 µM (P388 [1]) | inhibition of growth at 500 µM (P388 [2]) | inhibition of growth at 100 µM (P388 [3]) | inhibition (P388 [4]) | inhibition of growth at 10 µM (P388 [5]) | inhibition of growth at 250 µM (P388 [6])
1 | OC1O[C@@H](CI)[C@@H](O)[C@@H](O)[C@@H]1O (stereo not given in full) | 91% | 71% | 44% | inactive |  | 
2 | OC1O[C@@H](CBr)[C@@H](O)[C@@H](O)[C@@H]1O (stereo not given in full) | 97% | 87% | 33% | inactive |  | 
3 | O=C(NC[C@@H]1OC(O)[C@@H](O)[C@H](O)[C@@H]1O)C(F)(F)F (stereo not given in full) | 36% |  | 14% | inactive | 7% | 
4 | CCOC[C@@H]1OC(O)[C@@H](O)[C@H](O)[C@@H]1O (stereo not given in full) | 23% | 31% | 25% | inactive |  | 
5 | CS(=O)(=O)OC[C@@H]1OC(O)[C@@H](O)[C@H](O)[C@@H]1O (stereo not given in full) | 96% | 86% | 56% | inactive |  | 
6 | OC1O[C@@H](COCc2ccccc2)[C@@H](O)[C@@H](O)[C@@H]1O (stereo not given in full) | 26% | 21% | 17% | inactive |  | 
7 | Cc1ccc(S(=O)(=O)OC[C@@H]2OC(O)[C@@H](O)[C@H](O)[C@@H]2O)cc1 (stereo not given in full) | 96% | 94% | 25% | inactive | 14% | 
8 | CC(=O)NC[C@@H]1OC(O)[C@@H](O)[C@H](O)[C@@H]1O (stereo not given in full) | 16% |  | 9% | inactive | 15% | 
9 | COC[C@@H]1OC(O)[C@@H](O)[C@H](O)[C@@H]1O (stereo not given in full) | 73% |  | 16% | inactive | 12% | 
10 | CC[C@@H]1OC(O)[C@@H](O)[C@H](O)[C@@H]1O (stereo not given in full) | 2% |  |  | inactive |  | 
11 | [N-]=[N+]=NC[C@@H]1OC(O)[C@@H](O)[C@H](O)[C@@H]1O (stereo not given in full) | 20% |  | 12% | inactive | 7% | 
12 | O=S(=O)(OC[C@@H]1OC(O)[C@@H](O)[C@H](O)[C@@H]1O)c1ccccc1 (stereo not given in full) | 97% | 95% | 52% | inactive |  | 
13 | CC(=O)O[C@@H]1O[C@@H](C(F)F)[C@@H](OC(C)=O)[C@@H](OC(C)=O)[C@@H]1OC(C)=O |  |  |  |  |  | 89%
14 | OC1O[C@@H](CF)[C@@H](O)[C@@H](O)[C@@H]1O (stereo not given in full) | 8% |  | 10% | inactive | 3% | 
15 | OC1O[C@@H](C(F)F)[C@@H](O)[C@@H](O)[C@@H]1O (stereo not given in full) | 0% | 0% | 0% | inactive |  | 
16 | OC1O[C@@H](CCl)[C@@H](O)[C@@H](O)[C@@H]1O (stereo not given in full) | 15% |  | 10% | inactive | 10% | 
